Columns and labels:
[1] = system: A375 human melanoma cell line; assay: Cytotoxicity by SRB assay on A375 cells; format: cell-based; conditions: read-out: IC50 on A375 cells, 72 h treatment, mean ± SD (n = 3)
How it was run: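 A375 cells kept in DMEM with 10% FBS and 100 U mL−1 penicillin/streptomycin at 37 °C, 5% CO2. Seeded, grown 24 h, then exposed 72 h to test compound at 0.01–100 μM. Fixed in 10% TCA (1 h, 4 °C), stained with 0.4% w/v SRB (10 min, dark), washed with 1% acetic acid, dye dissolved in 10 mM Tris pH 10.5, A540 read.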

[2] = system: normal human skin fibroblast cells (HSF); assay: Cytotoxicity by SRB assay on normal HSF cells; format: cell-based; conditions: for IC50: Homo sapiens, Skin fibroblast, read-out: HSF IC50; for Selectivity index (SI): IC50 of normal cells (HSF)/IC50 of tumor cells (A375)
How it was run: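 Normal human skin fibroblasts (HSF) grown in DMEM/10% FBS/penicillin-streptomycin, 37 °C, 5% CO2. Plated 24 h, then 72 h with test compound at 0.01–100 μM. TCA fixation, SRB staining, 10 mM Tris pH 10.5 solubilisation, absorbance at 540 nm. IC50 by Emax curve fit, mean ± SD. Selectivity index = IC50 in HSF / IC50 in A375.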

BRAF^V600E = BRAF^V600E (Homo sapiens, UniProt P15056, V600E); assay: BRAF^V600E inhibition assay; format: cell-based
Sequence of BRAF^V600E (P15056 whole entry V600E): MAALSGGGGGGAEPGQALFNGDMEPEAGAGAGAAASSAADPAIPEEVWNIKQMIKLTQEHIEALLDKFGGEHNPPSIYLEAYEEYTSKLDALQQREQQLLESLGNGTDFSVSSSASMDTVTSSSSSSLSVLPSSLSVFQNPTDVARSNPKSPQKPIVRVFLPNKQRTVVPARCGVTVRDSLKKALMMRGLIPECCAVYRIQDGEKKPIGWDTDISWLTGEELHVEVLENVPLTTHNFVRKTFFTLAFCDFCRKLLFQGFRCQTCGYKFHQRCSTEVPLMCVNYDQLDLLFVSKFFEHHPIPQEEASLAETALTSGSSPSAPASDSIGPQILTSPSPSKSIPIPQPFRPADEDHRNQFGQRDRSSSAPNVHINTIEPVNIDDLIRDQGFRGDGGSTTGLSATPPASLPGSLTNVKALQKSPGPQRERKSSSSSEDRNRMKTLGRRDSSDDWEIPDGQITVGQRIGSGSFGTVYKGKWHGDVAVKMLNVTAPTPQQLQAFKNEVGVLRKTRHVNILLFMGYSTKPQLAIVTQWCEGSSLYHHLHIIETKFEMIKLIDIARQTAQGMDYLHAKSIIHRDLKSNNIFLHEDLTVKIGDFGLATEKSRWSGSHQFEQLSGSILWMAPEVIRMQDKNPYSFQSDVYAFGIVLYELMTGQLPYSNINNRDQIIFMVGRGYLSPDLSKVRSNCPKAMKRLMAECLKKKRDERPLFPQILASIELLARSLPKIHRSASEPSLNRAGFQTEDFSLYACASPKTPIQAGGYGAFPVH

VEGFR-2 = VEGFR-2 (Homo sapiens, UniProt P35968); assay: VEGFR-2 inhibition assay; format: cell-based
Sequence of VEGFR-2 (P35968 20-1356): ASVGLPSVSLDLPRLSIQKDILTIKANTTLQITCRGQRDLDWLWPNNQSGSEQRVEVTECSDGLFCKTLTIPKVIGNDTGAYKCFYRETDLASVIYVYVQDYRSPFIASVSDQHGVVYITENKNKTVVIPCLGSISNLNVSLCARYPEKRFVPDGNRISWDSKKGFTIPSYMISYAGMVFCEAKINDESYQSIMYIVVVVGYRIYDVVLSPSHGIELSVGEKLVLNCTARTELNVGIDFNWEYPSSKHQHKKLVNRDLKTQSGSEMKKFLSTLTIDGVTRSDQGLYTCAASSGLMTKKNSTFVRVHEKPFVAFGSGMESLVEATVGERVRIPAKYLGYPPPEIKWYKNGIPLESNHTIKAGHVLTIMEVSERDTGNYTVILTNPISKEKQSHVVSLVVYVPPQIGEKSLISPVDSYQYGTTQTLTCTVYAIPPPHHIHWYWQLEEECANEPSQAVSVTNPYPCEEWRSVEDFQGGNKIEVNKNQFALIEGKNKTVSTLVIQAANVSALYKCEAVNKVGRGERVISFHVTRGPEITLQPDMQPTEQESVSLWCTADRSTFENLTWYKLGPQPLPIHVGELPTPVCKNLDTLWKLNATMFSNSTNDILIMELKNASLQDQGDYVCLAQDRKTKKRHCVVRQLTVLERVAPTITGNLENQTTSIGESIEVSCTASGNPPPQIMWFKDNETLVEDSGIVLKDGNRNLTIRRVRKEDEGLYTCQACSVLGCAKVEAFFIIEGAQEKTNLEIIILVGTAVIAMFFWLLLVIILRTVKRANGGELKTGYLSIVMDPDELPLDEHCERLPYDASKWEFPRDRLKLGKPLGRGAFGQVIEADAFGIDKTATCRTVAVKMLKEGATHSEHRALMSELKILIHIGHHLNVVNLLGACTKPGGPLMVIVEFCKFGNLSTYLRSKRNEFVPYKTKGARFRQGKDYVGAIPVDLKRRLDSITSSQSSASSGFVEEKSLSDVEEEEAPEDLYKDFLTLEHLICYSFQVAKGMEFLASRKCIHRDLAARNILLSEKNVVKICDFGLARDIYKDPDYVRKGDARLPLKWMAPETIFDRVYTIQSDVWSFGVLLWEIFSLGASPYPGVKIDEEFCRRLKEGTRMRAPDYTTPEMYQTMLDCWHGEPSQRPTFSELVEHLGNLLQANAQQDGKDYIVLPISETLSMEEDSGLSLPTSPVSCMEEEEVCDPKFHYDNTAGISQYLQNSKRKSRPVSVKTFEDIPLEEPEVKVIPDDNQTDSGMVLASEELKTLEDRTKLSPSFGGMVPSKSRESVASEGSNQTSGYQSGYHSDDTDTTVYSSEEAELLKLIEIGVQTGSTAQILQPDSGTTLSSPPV

A375 cells [3] = assay: Cell cycle analysis by DNA flow cytometry; format: cell-based, human; conditions: A375, 48 h treatment
A375 cells [4] = assay: Annexin V-FITC/PI apoptosis assay; format: cell-based, human; conditions: A375, IC50 concentration, 48 h
A375 cells [5] = assay: Scratch wound healing assay; format: cell-based, human; conditions: 4j at 0.5 μM
How it was run: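 Confluent A375 monolayers (1 × 10^5 cells/well seeding) scored with a pipette tip to give one straight cell-free line, PBS-rinsed, then exposed to test compound. Gap imaged at ×100 at 0, 24, 48 and 72 h; horizontal wound width measured. Closure % = 100 − (Wt/W0 × 100). Triplicates, mean ± SD; ANOVA with Tukey post-hoc, P < 0.05.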

O=C1C(n2nc(-c3c(O)c4ccccc4oc3=O)cc2-c2ccc(F)cc2)c2ccccc2N1Cc1ccccc1 (stereo not shown) [Compound 4c, 1-Benzyl-3-(5-(4-fluorophenyl)-3-(4-hydroxy-2-oxo-2H-chromen-3-yl)-1H-pyrazol-1-yl) indolin-2-one]
IC50 [1]: 4.6 ± 0.32 µM

O=C1C(n2nc(-c3c(O)c4ccccc4oc3=O)cc2-c2ccc(F)cc2)c2cc(Cl)ccc2N1Cc1ccccc1 (stereo not shown) [Compound 4f, 1-Benzyl-5-chloro-3-(5-(4-fluorophenyl)-3-(4-hydroxy-2-oxo-2H-chromen-3-yl)-1H-pyrazol-1-yl) indolin-2-one]
IC50 [1]: 1.11 ± 0.02 µM | IC50 [2]: 4.18 ± 0.25 µM | Selectivity index (SI) [2]: 3.6

O=C1C(n2nc(-c3c(O)c4ccccc4oc3=O)cc2-c2ccc(F)cc2)c2cc(Br)ccc2N1Cc1ccccc1 (stereo not shown) [Compound 4i, 1-Benzyl-5-bromo-3-(5-(4-fluorophenyl)-3-(4-hydroxy-2-oxo-2H-chromen-3-yl)-1H-pyrazol-1-yl)indolin-2-one]
IC50 [2]: 3.26 ± 0.29 µM | Selectivity index (SI) [2]: 2.5

O=C1Nc2ccc(OC(F)(F)F)cc2C1n1nc(-c2c(O)c3ccccc3oc2=O)cc1-c1ccc(F)cc1 (stereo not shown) [Compound 4j, 3-(5-(4-Fluorophenyl)-3-(4-hydroxy-2-oxo-2H-chromen-3-yl)-1H-pyrazol-1-yl)-5 (trifluoromethoxy) indolin-2-one]
IC50 [2]: 9.58 ± 0.73 µM | Selectivity index (SI) [2]: 9.9 | fold more active than the reference sorafenib (BRAF^V600E inhibition) (BRAF^V600E): 2 fold | IC50 (BRAF^V600E; BRAF^V600E IC50, A375 cells, 24 h exposure, ELISA): 1.03 µM | IC50 (VEGFR-2): 0.64 ± 0.08 µM | cell percentage in the G2/M phase (A375 cells [3]): 16.00% | cell percentage of the S phase (A375 cells [3]): 9.86% | cell population of the G0/G1-phase (A375 cells [3]): 74.14% | cell population of the pre-G phase (A375 cells [3]): 1.88% | early apoptosis (Q2-4) (A375 cells [4]): 6.07% | late apoptosis (Q2-2) (A375 cells [4]): 2.3% | necrotic cell death (Q2-1) (A375 cells [4]): 2.52% | total cell death (A375 cells [4]; apoptosis plus necrosis): ~10.22% | scratch closure (A375 cells [5]; A375, 24 h): 14.28% | scratch closure (A375 cells [5]; A375, 48 h): 17.57% | scratch closure (A375 cells [5]; A375, 72 h): 35.16%

O=C1C(n2nc(-c3c(O)c4ccccc4oc3=O)cc2-c2ccc(Cl)cc2)c2ccccc2N1Cc1ccccc1 (stereo not shown) [Compound 5c, 1-Benzyl-3-(5-(4-chlorophenyl)-3-(4-hydroxy-2-oxo-2H-chromen-3-yl)-1H-pyrazol-1-yl)indolin-2-one]
IC50 [1]: 3.8 ± 0.22 µM

O=C1C(n2nc(-c3c(O)c4ccccc4oc3=O)cc2-c2ccc(Cl)cc2)c2cc(Cl)ccc2N1Cc1ccccc1 (stereo not shown) [Compound 5f, 1-Benzyl-5-chloro-3-(5-(4-chlorophenyl)-3-(4-hydroxy-2-oxo-2H-chromen-3-yl)-1H-pyrazol-1-yl)indolin-2-one]
IC50 [2]: 3.59 ± 0.32 µM | Selectivity index (SI) [2]: 3.3

O=C1C(n2nc(-c3c(O)c4ccccc4oc3=O)cc2-c2ccc(Cl)cc2)c2cc(Br)ccc2N1Cc1ccccc1 (stereo not shown) [Compound 5i, 1-Benzyl-5-bromo-3-(5-(4-chlorophenyl)-3-(4-hydroxy-2-oxo-2H-chromen-3-yl)-1H-pyrazol-1-yl)indolin-2-one]
IC50 [2]: 3.63 ± 0.76 µM | Selectivity index (SI) [2]: 3.5

CNC(=O)c1cc(Oc2ccc(NC(=O)Nc3ccc(Cl)c(C(F)(F)F)c3)cc2)ccn1 [Sorafenib, reference compound]
cell percentage in the G2/M phase (A375 cells [3]): 23.02% | cell population of the G0/G1-phase (A375 cells [3]): 60.43% | cell population of the pre-G phase (A375 cells [3]): 22.88% | apoptotic cell death (A375 cells [4]): 9.6% | scratch closure (A375 cells [5]; A375, 24 h): 9.15% | scratch closure (A375 cells [5]; A375, 48 h): 12.07% | scratch closure (A375 cells [5]; A375, 72 h): 24.17%

From paper PMC10870110 (RSC Advances, 2024)
